# Key:
# [1] = Distribution coefficient, log D at pH 7.4; type: physicochemical; details: octanol/water
# How it was run: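 Potentiometric titration, pH 2.0–11.0, 25 °C, in 0.15 mol/l KCl mixed with water-saturated 1-octanol in varying octanol portions. Titrants were 0.5 mol/l KOH and HCl. Distribution coefficients between 1-octanol and aqueous KCl were derived from these titrations.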
# [2] = Dissociation constant, pKa of the compound; type: physicochemical
# How it was run: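 Potentiometric co-solvent titration in 0.15 mol/l KCl over pH 2.0–11.0 at 25 °C. Methanol used as co-solvent in varying portions, with 0.5 mol/l KOH and HCl as titrants.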
# [3] = Inhibition of H+/K+ ATPase in hog gastric mucosa; type: tissue-based, Sus scrofa
# How it was run: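 Hog gastric H+/K+-ATPase (0.5–1 µg/100 µl), nigericin 1:1 with enzyme. Buffer 4 mM Pipes/8 mM Tris pH 7.4, 0.25 M sucrose, 1 mM MgCl2, 1 mM KCl as stimulant. Compounds 1e-4 to 1e-9 M final from DMSO stocks. Started with 1 mM Na-ATP, 30 min at room temperature. Phosphate read by malachite green at 680 nm; sigmoidal fit gives IC50.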
# Gastric gland = experiment: Effect on acid secretion in rabbit intact gastric glands assessed as inhibition of [14C][…] accumulation; type: functional, tissue-based; details: Oryctolagus cuniculus
# How it was run: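 Glands stimulated with 1 mM dibutyryl cAMP with or without inhibitor (3 nM–100 µM). Stopped by centrifugation, 10 s at 20,000g. 14C-aminopyrine radioactivity measured in supernatant and in NaOH-dissolved pellet. Accumulation taken from the pellet/supernatant ratio, normalized to gland wet/dry weight. IC50 obtained by fitting the expected inhibition equation.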
logD [1],pKa [2],Log IC50 [3],IC50 (Gastric gland) [µM],SMILES
3.21,7.26,-5.9,2,Cc1nc2c3c(c(C(N)=O)cn2c1C)CCC(c1ccccc1)C3 (configuration not stated)
2.76,7.05,-5,6.31,Cc1nc2c3c(c(C(=O)N4CCOCC4)cn2c1C)CCC(c1ccccc1)C3 (configuration not stated)
–,–,-6.2,1,CNC(=O)c1cn2c(C)c(C)nc2c2c1CCC(c1ccccc1)C2 (configuration not stated)
2.9,7.16,-6,0.398,Cc1nc2c3c(c(C(=O)N(C)C)cn2c1C)CCC(c1ccccc1)C3 (configuration not stated)
–,–,-7,0.0631,Cc1nc2c3c(ccn2c1CC#N)CCC(c1ccccc1)O3 (configuration not stated)
3.8,5.11,-4.9,10,Cc1nc2c3c(c(C(=O)N(C)C)cn2c1Br)CCC(c1ccccc1)C3 (configuration not stated)
3.37,7.2,-5.9,0.316,Cc1nc2c3c(c(C(=O)N4CCCC4)cn2c1C)CCC(c1ccccc1)C3 (configuration not stated)
2.81,7.22,-5.9,10,Cc1nc2c3c(c(C(=O)NCCO)cn2c1C)CCC(c1ccccc1)C3 (configuration not stated)
2.77,6.67,-4.8,7.94,Cc1cn2cc(C(=O)N(C)C)c3c(c2n1)CC(c1ccccc1)CC3 (configuration not stated)
3.31,7.22,-4.9,1.26,COCCNC(=O)c1cn2c(C)c(C)nc2c2c1CCC(c1ccccc1)C2 (configuration not stated)
3.93,7.79,-6.3,2,COCc1cn2c(C)c(C)nc2c2c1CCC(c1ccccc1)C2 (configuration not stated)
3.81,7.63,-5.1,7.94,Cc1cn2ccc3c(c2n1)CC(c1ccccc1)CC3 (configuration not stated)
3.9,8.05,-6.6,0.794,Cc1nc2c3c(ccn2c1C)CCC(c1ccccc1)C3 (configuration not stated)
2.23,6.32,-5.5,10,Cc1nc2c3c(c(C(=O)N(C)C)cn2c1CO)CCC(c1ccccc1)C3 (configuration not stated)
